Data reported in PubChem BioAssay.
Activity calls are given as the source filed them.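 How the source made its calls, unless noted: active means viability at or below 10% of carrier control in both of two separate runs; inconclusive means viability at or below 10% in only one of the two runs; inactive means the rest.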

What was measured:
[1] = Her2 expression decrease, cell viability multiplex – SKBR3 breast tumor cells, AlphaScreen, ATP viability, primary screen (AID 461;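 active means Her2 level under about 52% in both replicate screens, with viability over 70% of control, limit read from the data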;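 on Her2 level: lower value means less Her2 protein in the cells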;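 on viability: percent of carrier control wells set as 100% viability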); settings: SKBR3 Her2 protein level, 18-24 h, measured here: SKBR3 viability, ATP luminescence, at 10 µM
[2] = biological target: Receptor tyrosine-protein kinase erbB-2 (Homo sapiens) (UniProt P04626); assay: as above; settings: 18-24 h, at 10 µM, stronger effect = lower value
[3] = reduced viability of SK-BR-3 breast cancer cells – cell-based, 24 h, human, pilot screen (AID 572); settings: SK-BR-3 viability, CellTiter-Glo luminescence, at 10 µM, stronger effect = lower value;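 further: compound exposure lasted between 18 and 24 h rather than exactly 24 h; 100% = carrier-treated control wells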
[4] = HUVEC growth inhibition – cell-based, human, primary screen (AID 575;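 active means viability at or below 30% in both replicate assays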;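 further: 100% = median of untreated cell wells with 0.1% DMSO on each plate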); settings: HUVEC proliferation, CellTiter-Glo luminescence, 72 h; at 10 µM; stronger effect = lower value
How it was run: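 Test system: primary human umbilical vein endothelial cells. Quantity: 1250 cells/well. Compound: single 10 µM dose, 0.1% DMSO, from 5x medium stock. Timing: 72 h treatment at 37 °C. Detection: ATP-based CellTiter-Glo luminescent read. Benchmarks: vehicle and MePR control wells. Format: 384-well plates coated with collagen.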

[5] = H69AR cell proliferation blockers – human, duplicate replicates, primary screen (AID 580;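 active means viability at or under a set limit in both replicates, limit being median viability minus 3 SD, cut at about 48% in these data, passing the limit was not always enough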;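 further: 100% = mean luminescence of untreated wells and 0% = no signal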); settings: H69AR lung tumor cells viability, ATP luminescence, 72 h; at 10 µM; stronger effect = lower value
[6] = MRP1 drug-resistance reversers in H69AR cells – cell-based, doxorubicin co-treatment, pilot screen (AID 601;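 active means viability loss from added drug above about 55%, and viability with drug at most 40%, in both replicates, limit read from the data, passing the limit was not always enough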); settings: CellTiter-Glo, 72 h, at 10 µM; for differential viability (reversal): stronger effect = higher value
[7] = yeast transport mutant growth inhibition pilot in 384-well plates, post-Golgi transport modulator project (AID 636; in the data active means inhibition above about 31%); settings: absorbance 615 nm, about 18 h, stronger effect = higher value
[8] = growth suppression of yeast trafficking mutant, preliminary HTS, modulators of trafficking downstream of Golgi apparatus project, 1536-format plate, OD 615 nm (AID 637; in the data active means inhibition above about 30%); settings: yeast transport mutant growth, absorbance 615 nm, 18 h; stronger effect = higher value
[9] = H69AR cells + 2 uM doxorubicin, measured here: viability with 2 uM doxorubicin, stronger effect = lower value
[10] = H69AR cells, compound alone cytotoxicity

Receptor tyrosine-protein kinase erbB-2 (Homo sapiens), sequence (P04626 whole entry, looked up): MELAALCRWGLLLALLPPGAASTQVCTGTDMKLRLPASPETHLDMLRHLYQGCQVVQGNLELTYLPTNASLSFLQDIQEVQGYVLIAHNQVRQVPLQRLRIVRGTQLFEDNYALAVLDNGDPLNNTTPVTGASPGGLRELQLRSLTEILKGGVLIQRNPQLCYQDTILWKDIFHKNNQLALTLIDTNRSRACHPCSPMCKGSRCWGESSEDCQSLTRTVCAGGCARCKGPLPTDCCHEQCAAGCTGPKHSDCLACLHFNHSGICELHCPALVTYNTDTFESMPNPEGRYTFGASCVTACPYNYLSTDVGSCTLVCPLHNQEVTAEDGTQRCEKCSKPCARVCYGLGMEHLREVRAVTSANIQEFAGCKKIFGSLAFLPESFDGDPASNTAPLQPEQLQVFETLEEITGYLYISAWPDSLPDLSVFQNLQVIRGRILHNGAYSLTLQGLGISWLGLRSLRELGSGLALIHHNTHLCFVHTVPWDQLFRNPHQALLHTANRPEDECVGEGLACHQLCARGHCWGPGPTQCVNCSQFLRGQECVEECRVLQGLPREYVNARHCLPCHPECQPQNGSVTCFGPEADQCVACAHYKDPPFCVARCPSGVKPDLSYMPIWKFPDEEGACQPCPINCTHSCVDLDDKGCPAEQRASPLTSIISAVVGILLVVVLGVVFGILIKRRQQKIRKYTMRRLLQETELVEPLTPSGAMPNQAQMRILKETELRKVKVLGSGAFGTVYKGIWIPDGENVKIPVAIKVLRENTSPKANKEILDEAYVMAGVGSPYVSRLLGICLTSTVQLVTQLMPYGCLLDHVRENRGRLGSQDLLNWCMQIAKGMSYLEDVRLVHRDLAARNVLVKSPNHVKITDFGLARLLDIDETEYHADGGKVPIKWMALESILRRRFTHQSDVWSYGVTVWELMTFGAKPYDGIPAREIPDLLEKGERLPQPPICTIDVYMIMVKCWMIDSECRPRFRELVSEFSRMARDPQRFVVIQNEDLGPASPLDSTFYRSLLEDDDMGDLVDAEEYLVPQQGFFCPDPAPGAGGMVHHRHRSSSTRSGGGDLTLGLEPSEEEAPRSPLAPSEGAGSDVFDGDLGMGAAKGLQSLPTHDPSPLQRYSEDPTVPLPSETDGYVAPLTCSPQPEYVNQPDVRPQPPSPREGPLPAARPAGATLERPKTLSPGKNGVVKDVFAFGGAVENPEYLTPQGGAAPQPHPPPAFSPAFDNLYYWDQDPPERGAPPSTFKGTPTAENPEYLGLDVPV

| SMILES | viability [1] | Her2 level [2] | viability [3] | viability [4] | viability [5] | differential viability (reversal) ([6]; H69AR cells + 2 uM doxorubicin) | viability [6, 9] | viability [6, 10] | inhibition [7] | inhibition [8] |
| --- | --- | --- | --- | --- | --- | --- | --- | --- | --- | --- |
| CCOC(=O)N1CCC(N2C(=O)c3ccc(C(=O)NCc4ccco4)cc3C2=O)CC1 | 95.5% | 94% (inactive) | 95.5% (inactive) | 79.6% (inactive) | 85.9% (inactive) | 4.97% (inactive) | 81% | 85.9% | 0% (inactive) | -0.17% (inactive) |
| O=C(NCC1CCCO1)c1ccccc1-c1nc(-c2ccc(Cl)cc2)no1 (stereo not given) | 78.5% | 87.5% (inactive) | 78.5% (inactive) | 76% (inactive) | 95.1% (inactive) | 6.99% (inactive) | 88.1% | 95.1% | -5.68% (inactive) | 1.8% (inactive) |
| Cc1cccc(OCC(=O)N(Cc2cccs2)C2CCS(=O)(=O)C2)c1C (stereo not given) | 96.5% | 83.5% (inactive) | 96.5% (inactive) | 72.8% (inactive) | 94.6% (inactive) | 3.22% (inactive) | 91.4% | 94.6% | -6.35% (inactive) | 3.02% (inactive) |
| CC(C)Cn1c(N)c(C(=O)COC(=O)c2ccc3c(c2)OCCO3)c(=O)n(C)c1=O | 87% | 102% (inactive) | 87% (inactive) | 71.3% (inactive) | 91.8% (inactive) | -6.76% (inactive) | 98.6% | 91.8% | -4.46% (inactive) | 0.16% (inactive) |
| CCCCCc1c(C)nc(N2CCc3ccccc32)[nH]c1=O | 92.5% | 90% (inactive) | 92.5% (inactive) | 57.4% (inactive) | 94.6% (inactive) | -0.605% (inactive) | 95.2% | 94.6% | -0.68% (inactive) | 3.17% (inactive) |
| CCOC(=O)c1c(C)[nH]c(C(=O)CSc2nc3ccccc3o2)c1C | 85.5% | 85% (inactive) | 85.5% (inactive) | 88.6% (inactive) | 73.3% (inactive) | -18.9% (inactive) | 92.2% | 73.3% | -1.15% (inactive) | -5.17% (inactive) |
| Cn1c(C(=O)N2CCCC(C(=O)NCCCc3ccccc3)C2)cc2sccc21 (stereo not given) | 98% | 83.5% (inactive) | 98% (inactive) | 80.9% (inactive) | 82.3% (inactive) | -16.3% (inactive) | 98.7% | 82.3% | -1.28% (inactive) | -1.17% (inactive) |
| Cc1cc(Br)ccc1NC(=O)CNC(=O)CSc1n[nH]c(N)n1 | 110% | 89.5% (inactive) | 110% (inactive) | 99.3% (inactive) | 104% (inactive) | 16.3% (inactive) | 87.3% | 104% | -6.22% (inactive) | 8.41% (inactive) |
| Cc1cc(=O)n(C)c(=O)n1CCCNc1ccccc1 | 82% | 115% (inactive) | 82% (inactive) | 83.7% (inactive) | 99.9% (inactive) | 11.4% (inactive) | 88.5% | 99.9% | 0% (inactive) | -5% (inactive) |
| CC(C)C(=O)Nc1cccc(NC(=O)c2cccnc2)c1 | 102% | 98.5% (inactive) | 102% (inactive) | 107% (inactive) | 97.9% (inactive) | -1.67% (inactive) | 99.6% | 97.9% | -2.63% (inactive) | 4.1% (inactive) |
| CCOC(=O)c1c(NC(=O)CSc2nnc(-c3cccnc3)o2)sc(C)c1C | 120% | 104% (inactive) | 120% (inactive) | 103% (inactive) | 99.1% (inactive) | 14% (inactive) | 85.1% | 99.1% | -4.34% (inactive) | -8.73% (inactive) |
| CCN(C(=O)Cc1c(C(=O)O)[nH]c2ccccc12)c1cc(OC)ccc1OC | 112% | 84% (inactive) | 112% (inactive) | 94.1% (inactive) | 92.7% (inactive) | -2.61% (inactive) | 95.3% | 92.7% | -6.62% (inactive) | 4.5% (inactive) |
| O=c1cc(-c2ccccc2)[nH]c2nc3ccccc3n12 | 90.5% | 60.5% (inactive) | 90.5% (inactive) | 35.5% (inactive) | 9.48% (active) | -49.3% (inactive) | 58.8% | 9.48% | -2.76% (inactive) | -2.73% (inactive) |
| CC1(C)CC(=O)C2=C(C1)OC(=O)C2(NC(=O)c1cccs1)C(F)(F)F (stereo not given) | 102% | 83% (inactive) | 102% (inactive) | 88.3% (inactive) | 98% (inactive) | 3.83% (inactive) | 94.2% | 98% | -4.05% (inactive) | 12.2% (inactive) |
| CCCn1c2ccccc2c2nnc(SCC(=O)Nc3ncccn3)nc21 | 105% | 75.5% (inactive) | 105% (inactive) | 93.4% (inactive) | 87.6% (inactive) | 10.3% (inactive) | 77.4% | 87.6% | -0.53% (inactive) | -2.36% (inactive) |
| Cn1c(=O)[nH]c(=O)c2c1nc(N1CCNCC1)n2CCOc1ccccc1 | 79.5% | 108% (inactive) | 79.5% (inactive) | 81.1% (inactive) | 82% (inactive) | -8.6% (inactive) | 90.6% | 82% | 4.32% (inactive) | 10.8% (inactive) |

| SMILES | viability [1] | Her2 level [2] | viability [3] | viability [4] | viability [5] | differential viability (reversal) ([6]; H69AR cells + 2 uM doxorubicin) | viability [6, 9] | viability [6, 10] | inhibition [7] | inhibition [8] |
| --- | --- | --- | --- | --- | --- | --- | --- | --- | --- | --- |
| O=C(O)C1CC(=O)N(Cc2ccccc2)C1 (stereo not given) | 109% | 96.5% (inactive) | 109% (inactive) | 91.2% (inactive) | 90.2% (inactive) | 0.445% (inactive) | 89.8% | 90.2% | -5.39% (inactive) | 6.23% (inactive) |
| Cc1oc(-c2ccccc2F)nc1CS(=O)(=O)CC(=O)NCCCN1CCc2ccccc2C1 | 81.5% | 81.5% (inactive) | 81.5% (inactive) | 56.5% (inactive) | 79.9% (inactive) | -9.14% (inactive) | 89.1% | 79.9% | -1.6% (inactive) | -1.97% (inactive) |
| Cc1ccccc1-c1nc(CN2CCC(C(=O)NCc3cccnc3)CC2)c(C)o1 | 88.5% | 82.5% (inactive) | 88.5% (inactive) | 85.7% (inactive) | 87.1% (inactive) | 0.825% (inactive) | 86.3% | 87.1% | -1.71% (inactive) | 0% (inactive) |
| Cn1c(=O)c2c(nc(NCCCO)n2C/C=C/c2ccccc2)n(C)c1=O | 73.5% | 70.5% (inactive) | 73.5% (inactive) | 85.7% (inactive) | 83.2% (inactive) | -14.8% (inactive) | 98% | 83.2% | -4.08% (inactive) | -0.17% (inactive) |
| O=C(Nc1ccccc1C(F)(F)F)c1cc(S(=O)(=O)N2CCOCC2)ccc1F | 96.5% | 91.5% (inactive) | 96.5% (inactive) | 102% (inactive) | 90.4% (inactive) | 8.93% (inactive) | 81.5% | 90.4% | -6.49% (inactive) | 1.43% (inactive) |
| CC(C)(C)OC(=O)NCCc1nnc(SCC(=O)c2ccc(Cl)cc2)o1 | 97.5% | 106% (inactive) | 97.5% (inactive) | 93.1% (inactive) | 105% (inactive) | 13% (inactive) | 92.4% | 105% | -0.78% (inactive) | -3.83% (inactive) |
| COc1ccc(C)cc1NC(=O)COCC(=O)O | 106% | 114% (inactive) | 106% (inactive) | 92.4% (inactive) | 103% (inactive) | 7.92% (inactive) | 95.2% | 103% | -6.89% (inactive) | -3.49% (inactive) |
| COc1ccccc1N1CCN(C(=O)CCNS(=O)(=O)c2ccc3c(c2)CCC(=O)N3)CC1 | 89% | 81.5% (inactive) | 89% (inactive) | 106% (inactive) | 89.8% (inactive) | -0.605% (inactive) | 90.4% | 89.8% | -4.53% (inactive) | 2.62% (inactive) |
| O=C(Nc1ncc(Br)s1)C1CCCN1S(=O)(=O)c1cccc2cccnc12 (stereo not given) | 93% | 81.5% (inactive) | 93% (inactive) | 87.4% (inactive) | 29.8% (active) | -10.8% (inactive) | 40.6% | 29.8% | -0.38% (inactive) | -1.5% (inactive) |
| CCCN1CCN(C(=O)Cn2c(=O)oc3cc(S(=O)(=O)NCc4ccccc4)ccc32)CC1 | 92.5% | 95% (inactive) | 92.5% (inactive) | 85.6% (inactive) | 95.3% (inactive) | 7.88% (inactive) | 87.5% | 95.3% | -2.67% (inactive) | -0.98% (inactive) |
| Cc1cccc(N2C(=O)CC(N3CCN(C(=O)c4ccccc4)CC3)C2=O)c1 (stereo not given) | 114% | 104% (inactive) | 114% (inactive) | 90.8% (inactive) | 96.3% (inactive) | 12.7% (inactive) | 83.6% | 96.3% | -5.32% (inactive) | 2.13% (inactive) |
| Nc1nonc1N1CCCCC1 | 85.5% | 152% (inactive) | 85.5% (inactive) | 106% (inactive) | 99.1% (inactive) | 11.5% (inactive) | 87.6% | 99.1% | -3.51% (inactive) | -7.33% (inactive) |
| O=S1(=O)CC(N2CCOCC2)c2ccccc21 (stereo not given) | 95% | 98% (inactive) | 95% (inactive) | 92.2% (inactive) | 103% (inactive) | 4.56% (inactive) | 98.1% | 103% | 0.27% (inactive) | -9.52% (inactive) |
| O=C(c1ccccc1Oc1nnnn1-c1ccccc1)N1CCOCC1 | 89.5% | 84% (inactive) | 89.5% (inactive) | 67.6% (inactive) | 79.6% (inactive) | 7.74% (inactive) | 71.9% | 79.6% | -2.31% (inactive) | -5.67% (inactive) |
| Cc1ccc(NC(=O)C2CCCN(S(=O)(=O)c3cnc[nH]3)C2)c(Br)c1 (stereo not given) | 88.5% | 92% (inactive) | 88.5% (inactive) | 88.1% (inactive) | 101% (inactive) | 8.17% (inactive) | 93.3% | 101% | -0.93% (inactive) | -1.97% (inactive) |
